Measured values from different studies.
Effect on: cell growth or viability

Cc1cc(NC(=O)c2cccc3cc(-c4cccc5[nH]nc(N)c45)ccc23)ccc1F
IC50 (mouse BMDM; CCK-8; 72 h): 93 nM

NCCOc1cc(NC(=O)c2cc(OCc3c[nH]nn3)cc(C(=O)Nc3cc(OCCN)c4ccccc4n3)n2)nc2ccccc12
IC50 (U2OS; ATP luminescence; 72 h): > 40000 nM

CN1c2ccccc2C(=O)N2[C@H](C(=O)Nc3ccc(C(=O)Nc4ccccc4N)cc3)Cc3c([nH]c4ccccc34)[C@@H]12
IC50 (HEL): 660 nM

CN(C)CCOc1cc(NC(=O)c2cc(Cl)cc(C(=O)Nc3cc(OCCN(C)C)c4ccccc4n3)n2)nc2ccccc12
IC50 (U2OS; ATP luminescence; 72 h): 2200 nM

CC(=O)Oc1ccc2c(c1)C(C)=CC(C)(C)N2Cc1ccccc1
IC50 (PLC5; MTT; 72 h): 18000 nM

Cc1ccc(O)c(/C=N/c2nc(Oc3ccccc3)nn2-c2ccc(C(=O)O)cc2)c1
IC50 (RPE-1; MTT): 33700 nM

NCCOc1cc(C(=O)Nc2cc(OCCN)c3ccccc3n2)nc(C(=O)Nc2cc(OCCN)c3ccccc3n2)c1
IC50 (U2OS; ATP luminescence; 72 h): 16800 nM

CC(C)C[C@H](NC(=O)[C@H](Cc1ccccc1)NC(=O)c1cnccn1)B(O)O
IC50 (RL95-2; ATP luminescence): 12 nM

COc1cc(C(=O)Nc2cc(OCCN3CCCC3)c3ccccc3n2)nc(C(=O)Nc2cc(OCCN3CCCC3)c3ccccc3n2)c1
IC50 (U2OS; ATP luminescence; 72 h): 1600 nM

CSc1nc(/N=C/c2cc(Br)ccc2O)n(-c2ccc(C(=O)O)cc2)n1
IC50 (RPE-1; MTT): 37600 nM

CC(C)[C@H](N)C(=O)N1CCC[C@H]1B(O)O
IC50 (NB-4; ATP luminescence; 48 h): 100 nM

COc1cccc2c1C(=O)c1c(O)c3c(c(O)c1C2=O)C[C@@](O)(C(=O)CO)C[C@@H]3O[C@H]1C[C@H](N)[C@H](O)[C@H](C)O1
IC50 (RPE-1; MTT): 22600 nM

COc1cc(-c2ncn(/C=C\C(=O)OC(C)C)n2)cc(C(F)(F)F)c1
IC50 (HEL; 72 h): 104 nM

C#CCOc1cc(C(=O)Nc2cc(OCCCN)c3ccccc3n2)nc(C(=O)Nc2cc(OCCCN)c3ccccc3n2)c1
IC50 (U2OS; ATP luminescence; 72 h): 2300 nM

CC(=O)c1ccc(O)cn1
IC50 (Hepa-1c1c7; crystal violet; 48 h): > 100000 nM

COc1cc(C)c(-c2c(C)cc(OC)c3c(=O)cc(-c4ccc(N(C)C)cc4)oc23)c2oc(-c3ccc(N(C)C)cc3)cc(=O)c12
IC50 (HeLa; MTT; 48 h): 1400 nM

N[C@@H](CC(=O)N1CCN(C(c2ccc(F)cc2)c2ccc(F)cc2)CC1)C(=O)N1Cc2ccccc2C1
IC50 (NB-4; ATP luminescence; 48 h): 1330 nM

Nc1ncc(-c2cnn(C3CCNCC3)c2)cc1-c1nnc(CC2CC2)o1
IC50 (NB-4; trypan blue; 72 h): 846 nM

COc1cc(OC)c2c(=O)cc(-c3ccc(N(C)C)cc3)oc2c1-c1c(OC)cc(OC)c2c(=O)cc(-c3ccc(N(C)C)cc3)oc12
IC50 (HeLa; MTT; 48 h): 43800 nM

CSc1nc(NC(=S)NCCc2ccccc2)n(-c2ccc(C(=O)O)cc2)n1
IC50 (RPE-1; MTT): 28300 nM

CCCCc1ccc2[nH]c(NC(=O)OC)nc2c1
IC50 (SCC-9; CCK-8; 72 h): 76.9 nM

COc1ccc(O)c(/C=N/c2nc(SC)nn2-c2ccc(C(=O)O)cc2)c1
IC50 (RPE-1; MTT): 35200 nM

NCCOc1cc(C(=O)Nc2cc(OCCN3CCCC3)c3ccccc3n2)nc(C(=O)Nc2cc(OCCN3CCCC3)c3ccccc3n2)c1
IC50 (U2OS; ATP luminescence; 72 h): 200 nM

COc1cc(Nc2nccc(-c3cnn4nc(OC)ccc34)n2)cc(C(F)(F)F)c1
IC50 (RL95-2; ATP luminescence): 1000 nM

Nc1nc(Oc2ccccc2)nn1-c1ccc(C(=O)O)cc1
IC50 (RPE-1; MTT): 25700 nM

COc1nc(OCc2cccc(-c3ccccc3)c2C)ccc1CNCCNC(C)=O
IC50 (HCT-8; MTT): 3900 nM

NCCOc1cc(NC(=O)c2cccc(C(=O)Nc3cc(OCCN)c4ccccc4n3)n2)nc2ccccc12
IC50 (U2OS; ATP luminescence; 72 h): 700 nM

CSc1nc(/N=C/c2ccc(O)cc2)n(-c2ccc(C(=O)O)cc2)n1
IC50 (RPE-1; MTT): 39100 nM

CC[C@@H](C)[C@H](N)C(=O)N1Cc2ccccc2C1
IC50 (HEL; ATP luminescence; 48 h): > 60000 nM

NCCCOc1cc(NC(=O)c2cc(OCCN)cc(C(=O)Nc3cc(OCCCN)c4ccccc4n3)n2)nc2ccccc12
IC50 (U2OS; ATP luminescence; 72 h): 14100 nM

CSc1nc(/N=C/c2cc(C)ccc2O)n(-c2ccc(C(=O)O)cc2)n1
IC50 (RPE-1; MTT): 36000 nM
